# Screens deposited in PubChem BioAssay by several laboratories.
# Compounds with a hit are over-represented: about 1.8% of the library has one in this group of screens.
# TRAIL sens C8 = sensitizes caspase-8 expressing cells to TRAIL; inhibition (viability loss, TRAIL sensitization), % at 10 µM; NB7+C8 cells + TRAIL, ATPlite viability luminescence; 360,000 compounds, 1% hits; AID 624354;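 active = compounds causing at least 50% loss of cell viability in the single-dose screen, relative to plate controls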
# STAT3 blocker = STAT3 signaling inhibition. U3A cells, IL-6 STAT3-luciferase reporter, luminescence; host cell line lacks STAT1. inhibition, % at 5.5 µM. 190,000 compounds, 0.89% hits. AID 862;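 active = inhibition above the mean inhibition across all screened compounds plus 3 SD, cut at about 44% in these data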;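 note: 0% = DMSO only wells and 100% = 100 µM nifuroxazide control wells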
# PPC-1+TRAIL kill = PPC-1 cancer cell killing with TRAIL present. PPC-1 cells + TRAIL, ATPLite viability luminescence. cell killing (% activity), % at 4 µM or 5 µM. 220,000 compounds, 0.41% hits. AID 1443;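 active = cell killing above 50% in the first pass at 4 µM, then a duplicate retest at 5 µM averaging 50% or more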;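 note: plate controls were cells with TRAIL plus DMSO for no effect and medium-only wells lacking cells for full effect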
# STAT3 act-1 = STAT3 signaling activation; U3A cells, IL-6 STAT3-luciferase reporter, luminescence; 100% = signal with IL-6 EC80 alone; activation (% of control), % at 5.6 µM; 190,000 compounds, 0.91% hits; AID 871;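 active = activation above the screen-wide mean of compound activation plus 3 SD, cut at about 130% in these data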;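 note: 0% = background luminescence of wells with medium and substrate only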
#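 Test system: Human STAT1-deficient U3A cells with stable STAT3-luciferase reporter | Also added: Interleukin-6, 33 ng/mL | Timing: Compound pre-incubation 1 h before IL-6, then 6 h stimulation at 37 °C | Technique: Luciferase reporter luminescence | Read-out: Percent of IL-6-only median luminescence | Benchmarks: IL-6-only wells as 100% reference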
# STAT1 blocker = reduces IFN-gamma driven STAT1 reporter signal; NIH 3T3 STAT1-luciferase reporter, luminescence; inhibition, % at 5.5 µM; 200,000 compounds, 0.35% hits; AID 920;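 active = inhibition above a set limit, the mean inhibition across all tested compounds plus 3 SD, cut at about 34% in these data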;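 note: 0% = IFN-gamma with DMSO and 100% = IFN-gamma with 300 µM nifuroxazide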
# STAT3 act-2 = STAT3 activation, confirmation assay; shares compounds with STAT3 act-1; U3A STAT3-luciferase reporter, IL-6 potentiation, luminescence; U3A cells lack STAT1; 100 means same as IL-6 alone; potentiation (% of control), % at 5.7 µM; 1,200 compounds, 64% hits;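 active = percent activation of the STAT3 luciferase reporter above a set limit taken from the earlier primary screen, cut at about 130% in these data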;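 note: 0% = background signal of medium plus substrate and 100% = median of IL-6 with DMSO wells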
# NFkB act 2 = counter-screen for STAT3 activators: NF-kappaB activation. 1,200 compounds, 11% hits. AID 1309. shares compounds with STAT3 act-1. human cells, NF-kappaB reporter activation. activation (% of control), % at 5.7 µM; in the data active = activation above about 120%;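 note: reporter induced by TNF-alpha stimulation; 100% = median of stimulated DMSO wells and 0% = no signal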
# STAT1 act STAT3c = STAT1 activation in STAT3 activator counter-screen; activation (% of control), % at 5.7 µM; AID 1318; shares compounds with STAT3 act-1; NIH 3T3 STAT1-luciferase reporter, IFN-gamma, luminescence; 1,200 compounds, 13% hits;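 active = activation above the solvent-only control well mean plus 3 SD, set per screening run, cut at about 120% in these data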;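 note: 100% = IFN-gamma with DMSO median signal so 100% means no change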
# * = called active by the depositor; · = not tested or not shown.
SMILES,TRAIL sens C8,STAT3 blocker,PPC-1+TRAIL kill,STAT3 act-1,STAT1 blocker,STAT3 act-2,NFkB act 2,STAT1 act STAT3c
O=C(c1ccco1)N1CCN(C(=O)c2cc(-c3ccccc3)nc3ccccc23)CC1,42,-8,22,111,-5,·,·,·
Cc1cccc2sc(NC(=O)CSc3nc4ccccc4o3)nc12,-8,-44,24,136*,9,115,102,94
NC(=O)Cn1c(=O)n(Cc2ccco2)c(=O)c2c3c(sc21)CCCCC3,-6,-55,13,147*,5,131,105,105
CC(C)Cc1cc(C(=O)Nc2cc(C(F)(F)F)ccc2Cl)no1,6,-42,18,143*,3,125,97,96
Cc1noc(/C=C/N(C)C)c1S(=O)(=O)N1CCc2ccccc21,15,-56,6,151*,6,139*,103,97
COc1ccccc1CNC(=O)CN(C)S(=O)(=O)c1cccc2cccnc12,13,·,-12,·,·,·,·,·
CCC(C)Sc1nc2c([nH]c3ccccc32)c(=O)n1C (stereo not given),-12,-75,20,166*,12,124,103,100
NC(=O)/C=C/C(=O)Nc1ccc(Cl)cc1,-4,-17,13,116,0,·,·,·
CCN(C(=O)COC(=O)CCc1ccc(OC)cc1)c1c(N)n(Cc2ccccc2)c(=O)[nH]c1=O,-17,·,·,·,·,·,·,·
CCCN(CCC)CCNC(=O)c1cc2c(-c3ccc(Cl)cc3)nn(C)c2s1,39,·,·,·,·,·,·,·
COc1ccc(CNC(=O)CCS(=O)(=O)c2ccc3c(c2)CCN3C(C)=O)cc1,-8,·,·,·,·,·,·,·
NS(=O)(=O)c1ccc(NC(=S)NCc2ccco2)cc1,-2,-38,20,136*,4,123,98,98
COC(=O)[C@H]1C[C@H](OC(=O)NCc2ccccc2F)[C@@]2(O)CN(S(=O)(=O)c3ccc(C)cc3)CC2[C@H]1C(=O)OC (stereo not given in full),-4,·,·,·,·,·,·,·
Cc1ccc(C(=O)c2oc3ccccc3c2N)cc1,8,-50,14,143*,-27,119,118,113
CCOc1ccc(N(C(C)C(=O)N2CCCC2)S(C)(=O)=O)cc1 (stereo not given),-4,·,·,·,·,·,·,·
NNc1ncnc2sc3c(c12)CCC3,1,-40,-1,139*,19,137*,102,92
CC(OC(=O)c1ccc(NC(=O)CC#N)cc1)C(=O)NC(=O)NC1CCCCC1 (stereo not given),2,·,·,·,·,·,·,·
CCCCOc1ccc(C2(C(=O)O)CCCC2)cc1,-2,3,-9,101,-8,·,·,·
COc1ccccc1C(=O)NNC(=O)c1ccc(NC(=O)C(C)C)cc1,-8,-52,15,148*,-9,153*,103,102
O=C(CSc1nc2ccccc2o1)Nc1nc2ccc(Br)cc2s1,1,14,22,93,-4,·,·,·
COc1ccc2nc(N=Nc3c(O)ccc4ccccc34)sc2c1,·,-43,26,137*,11,133,103,90
CCCCCOP(=O)(OCCCCC)C1(NS(=O)(=O)c2ccccc2)C=CC(=O)c2ccccc21 (stereo not given),8,-46,-7,137*,-8,120,108,104
O=C(NC1CCCc2ccccc21)c1cn2ccccc2n1 (stereo not given),-3,-1,-1,106,9,·,·,·
O=C(c1ccc2c(=O)n(-c3ccccc3)c(=S)[nH]c2c1)N1CCN(c2ccccc2)CC1,4,·,·,·,·,·,·,·
Cn1c(=O)c(/C=C/c2ccc(F)cc2)nc2ccccc21,6,-51,10,152*,-24,177*,120,129*
SMILES,TRAIL sens C8,STAT3 blocker,PPC-1+TRAIL kill,STAT3 act-1,STAT1 blocker,STAT3 act-2,NFkB act 2,STAT1 act STAT3c
O=C1CN(c2nc(-c3ccccc3)c3cc(Cl)ccc3n2)c2ccccc2N1,21,2,14,94,6,·,·,·
CCn1c(SCC(=O)N/N=C/C=C\c2ccccc2[N+](=O)[O-])nnc1-c1ccccc1,-3,-38,-8,142*,9,150*,117,110
Cc1cccc(NC(=O)CSc2nc3c([nH]c4ccccc43)c(=O)n2C)c1,21,-40,0,146*,19,135*,95,87
COC(=O)c1cc2c(s1)-c1ccccc1CC2,-3,-64,15,164*,-21,150*,112,126*
Cc1ccc2c(c1)CCCN2C(=O)c1cccs1,-11,-51,-16,146*,6,132,103,107
Nc1cc(=O)[nH]c(SCC(=O)Nc2ccc(N3CCOCC3)cc2)n1,-6,·,·,·,·,·,·,·
O=[N+]([O-])c1ccc(S(=O)(=O)Nc2ccc(-c3ccc(N4CCOCC4)nn3)cc2)cc1,11,·,·,·,·,·,·,·
CCOc1cc(CNc2ccc3cn[nH]c3c2)ccc1OC,-14,-79,0,175*,6,161*,99,100
CC(C)Oc1ccc(C(=O)Nc2c3c(nn2C(C)(C)C)CS(=O)(=O)C3)cc1,5,·,·,·,·,·,·,·
COc1cc2c(cc1NC(=O)C(C)OC(=O)c1ccc(S(=O)(=O)Nc3ccccc3Cl)cc1)oc1ccccc12 (stereo not given),2,-41,18,141*,-4,128,106,104
Nn1c(=O)[nH]c2c([nH]c3ccccc32)c1=O,-1,-45,-3,147*,18,152*,102,90
Cc1cc(C)c2c(N)c(-c3nc4ccccc4[nH]3)sc2n1,-2,-76,-1,171*,-16,182*,117,111
Cc1cccc(CN2C[C@]34CC[C@@H](C[C@@H]3S2(=O)=O)O4)c1,-16,·,8,·,·,·,·,·
Cc1ccnc(NC(=O)c2ccc3[nH]c(=O)c(=O)[nH]c3c2)c1,0,·,·,·,·,·,·,·
O=C(Nc1nc2ccccc2n1CCN1CCCC1)c1ccc(Cl)cc1,27,-55,17,150*,-22,143*,117,127*
Cc1cc(NC(=O)CN2CC(C)OC(C)C2)n(-c2nc3ccccc3s2)n1 (stereo not given),17,-59,18,150*,-2,133*,102,102
CCN(CC)S(=O)(=O)c1cccc(C(=O)NCCCn2ccnc2)c1,35,·,2,·,·,·,·,·
COc1ccc2cc(C3=CCCC3(C)C(=O)O)ccc2c1 (stereo not given),-2,·,·,·,·,·,·,·
CC1CCN(c2ccc([N+](=O)[O-])cc2C(=O)NCC2CCCO2)CC1 (stereo not given),15,·,·,·,·,·,·,·
CCCCCn1c2c(c(=N)c3ccccc31)CCC2,0,·,-1,·,·,·,·,·
O=C(CNC(=O)c1[nH]cnc1C(=O)NC(c1ccccc1)c1ccccc1)OCc1ccccc1,-5,·,·,·,·,·,·,·
Cc1nn(-c2ccccc2)c(-c2ccccc2[N+](=O)[O-])c1CC#N,-22,·,·,·,·,·,·,·
